Data reported in PubChem BioAssay AID688 (PCMD, 2007).
About 250 (0.93%) of roughly 27,000 compounds were called active.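 Rule for the calls: active = mutant luminescence inhibited past about 50% while wild type luminescence and mutant growth stay under set limits (limit read from the data); inconclusive = mutant versus wild type luminescence inhibition gap past a set limit; inactive = the rest.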 The full list was thinned out, with actives kept by preference.

Assay: GCN4-lacZ reporter reduction in eIF2B-epsilon mutant yeast, primary screen, S. cerevisiae, eIF2B-epsilon R284H, Beta-Glo luminescence (AID 688)
Settings: growth inhibition: measured here: mutant yeast growth, toxicity, concentration not given here; inhibition: stronger effect = higher value, screened at 25 µM (by protocol)
Method in brief: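 Times: 16 h growth with compound at 30 °C, 90 min Beta-Glo step; Assay system: yeast eIF2B-epsilon R284H mutant carrying GCN4–beta-galactosidase fusion; Measure: % inhibition of reporter signal and growth versus controls; Dosing: one concentration, 25 µM, 0.25% DMSO; Buffer or medium: YPD yeast growth medium; Measured by: Beta-Glo luminescence plus absorbance at 595 nm.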

Row | SMILES | inhibition | growth inhibition [%]
1 | Cc1ccc(N2C(=O)CC(Sc3ncn[nH]3)C2=O)cc1 (centres undefined) | -7.91% (inactive) | 23.8
2 | CCCCCCSc1nsc(N)n1 | 30.6% (inactive) | 5.56
3 | Cn1c(SCC(=O)C(C)(C)C)nnc1-c1ccccn1 | 20.3% (inactive) | 12.8
4 | COc1ccc(-c2cc(C(=O)NCc3ccco3)no2)cc1OC | 19.9% (inactive) | 2.7
5 | O=C(NCc1ccc(Cl)c(Cl)c1)c1cccnc1 | 24.4% (inactive) | -25
6 | CC(C)C(NC(=O)c1ccc(Cl)cc1)C(=O)O (centres undefined) | 27.4% (inactive) | 16.2
7 | O=c1[nH][nH]c(C(F)(F)F)c1C=NCc1ccccc1Cl | 12% (inactive) | 12.5
8 | Cc1cc(N2CCN(S(=O)(=O)c3ccc(C)c(C)c3)CC2)c2ccccc2n1 | 10.4% (inactive) | 3.23
9 | C=CCNC(=O)c1cc2nc(C3CC3)cc(C(F)F)n2n1 | 12.7% (inactive) | 
10 | CC(CO)N1CCS(=O)(=O)CC1 (centres undefined) | 18.1% (inactive) | 15
11 | C/C=C/C(=O)Nc1nnc(C(C)C)s1 | 1.35% (inactive) | 
12 | COc1ccc(CN(CC(=O)NC2CCCC2)C(=O)CCC(=O)Nc2cc(C)on2)cc1 | -35.1% (inactive) | -15.6
13 | O=C(Nc1cccnc1)c1noc2c1CCCCC2 | 69% (active) | 3.45
14 | Cc1ccc(S(=O)(=O)c2c(COC(=O)c3cccc(Cl)c3)c(-c3ccccc3)nn2C)cc1 | 35.8% (inactive) | 12.1
15 | COCCOCCn1cnc2ccccc21 | 18.1% (inactive) | 6.67
16 | Cc1cc(C)n(-c2c(F)c(F)c(COC(=O)c3ccccc3)c(F)c2F)n1 | 20.8% (inactive) | 23
17 | O=C(NC1(C(F)(F)F)NC(=O)N(Cc2cccnc2)C1=O)c1ccccc1Cl (centres undefined) | 12.7% (inactive) | -9.52
18 | O=C(O)c1cc(S(=O)(=O)N2CCCCCC2)c(Cl)cc1Cl | 8.58% (inactive) | 
19 | CCN(CC(=O)NC1CCS(=O)(=O)C1)c1nc(-c2cccnc2)nc2ccccc12 (centres undefined) | 20.1% (inactive) | -30.9
20 | CN(C(=O)COc1ccccc1)c1nnc(-c2ccncc2)s1 | 10.2% (inactive) | 
21 | c1ccc(-n2ncc3c2ncn2c(C4CCCCC4)nnc32)cc1 | 16.1% (inactive) | 
22 | CCOCN(C(=O)Cn1c(C(C)O)nc2ccccc21)c1c(C)cccc1CC (centres undefined) | 20.1% (inactive) | -7.69

Row | SMILES | inhibition | growth inhibition [%]
23 | Cc1[nH][nH]c(=O)c1N=Nc1ccccc1 | 28.6% (inactive) | 8.33
24 | Cn1c(Cc2cccc3ccccc23)nnc1SCC(=O)N1CCN(c2cccc(Cl)c2)CC1 | 15.8% (inactive) | 2.78
25 | CNC(=S)N1N=C(c2ccccc2)CC1c1ccc(Br)cc1 (centres undefined) | 17.7% (inactive) | -12.5
26 | COc1ccccc1N=C1SC(C)CN1C(=O)C1CCC1 (centres undefined) | 26.9% (inactive) | 4.55
27 | O=C(CSc1nnnn1-c1ccccc1)NCc1ccco1 | -70.2% (inactive) | 
28 | CC(=O)OCc1cc2cc(C)ccc2[nH]c1=O | -23.7% (inactive) | -2.5
29 | C=CCn1c(SCCOc2ccc(OC)cc2)nnc1C(NC(=O)c1ccc(OC)cc1)C(C)C (centres undefined) | 21.4% (inactive) | -10
30 | CCOC(=O)c1ccccc1NS(=O)(=O)c1ccc(OC)cc1 | -13% (inactive) | 10.5
31 | CCOn1c(SC(C)C)nc2ccccc2c1=O | 10.3% (inactive) | 
32 | CCOC(=O)CSc1nnc(CNC(=O)Cc2ccccc2)n1-c1ccccc1OC | 36.1% (inactive) | -1.72
33 | O=C1CCCc2nn(-c3ccccc3)nc21 | 6.25% (inactive) | 7.14
34 | Cc1ccnc(NC(=O)c2ccc(NC(=O)c3ccco3)cc2)c1 | 8.24% (inactive) | -8.33
35 | O=C(Nc1nc2ccc(S(=O)(=O)N3CCCC3)cc2s1)C1CCCO1 (centres undefined) | 18.6% (inactive) | -18.2
36 | CCOC(=O)C1=C(C)NC2=C(C(=O)CC(C)(C)C2)C1c1ccsc1 (centres undefined) | 9.79% (inactive) | -7.5
37 | CCNc1nc(N)nc(Oc2ccc(OCC)nn2)n1 | 31.6% (inactive) | -12.5
38 | CCCCCCc1cc2cc(-c3nnc(-c4cccc(OC)c4)o3)c(=O)oc2cc1O | -37.6% (inactive) | 
39 | CCCCOC(=O)Cn1c(=N)n(CCN(CC)CC)c2ccccc21 | 17.1% (inactive) | 19.4
40 | O=C(COc1ccccc1Cl)Nn1cnnc1 | 14.3% (inactive) | -7.89
41 | Cc1ccc(NC(=O)N2CCC(O)(c3cccnc3)CC2)cc1 | 17.2% (inactive) | 12.8
42 | Cc1cc(-n2nc(C)cc2C)n2nc(C)c(-c3ccccc3)c2n1 | -42.8% (inactive) | -28.6
43 | CC1=C(C(=O)Nc2ccccc2)C(c2ccco2)C(C#N)=C(SCC(N)=O)N1 (centres undefined) | 11.1% (inactive) | -15
44 | Cc1ccc(C2=CSC3=NS(=O)(=O)CCN23)cc1C | 1.24% (inactive) | -2.38

Row | SMILES | inhibition | growth inhibition [%]
45 | Cc1ccc2c(CSc3nncs3)cc(=O)oc2c1 | -21.6% (inactive) | -14.7
46 | Cc1sc2nc(SCC(N)=O)n(C)c(=O)c2c1C | 20.9% (inactive) | 6.45
47 | O=C(Nc1ccc(Br)cc1)c1cccc(NC(=O)C2C3CC4OC(=O)C2C4C3)c1 (centres undefined) | 27.9% (inactive) | 3.13
48 | CC/C(=N\O)C(C)(C)/[N+]([O-])=C/c1ccc(Br)cc1 | 9.15% (inactive) | 5.26
49 | Cc1cc(=O)oc(C)c1C(=O)Nc1cnc2ccccc2c1 | 17.1% (inactive) | -3.7
50 | CCCc1nc(-c2ccccc2O)n(-c2ccccc2)n1 | 52.9% (active) | 25.8
51 | O=c1/c(=C/c2ccc(CNS(=O)(=O)c3ccccc3)o2)sc2n1CCN=2 | 62.4% (active) | -8.62
52 | CN(Cc1nc2ccccc2c(=O)[nH]1)Cc1cc(=O)oc2ccc3ccccc3c12 | 16.8% (inactive) | 9.38
53 | CC(C)(C)n1nnnc1C(c1ccc(Cl)cc1)N1CCSCC1 (centres undefined) | 13.7% (inactive) | -17.4
54 | Cc1ccc(C2(C(F)(F)F)N=C3Sc4cc(C)cc(C)c4N3C(=O)N2)cc1 (centres undefined) | 31.4% (inactive) | -4.76
55 | CCOc1ccc(C(=O)NC(C(=O)NCc2ccccn2)C(C)C)cc1 (centres undefined) | -9.95% (inactive) | -4.76
56 | CCNC(=O)CN(c1ccc(C)cc1)S(=O)(=O)c1ccc(SC)cc1 | -15% (inactive) | 13.8
57 | C/C=C/C(=O)OCC(=O)Nc1ccc(F)cc1Cl | 19.8% (inactive) | -4.76
58 | CC(C)C(=O)Nc1nnc(Sc2ccc(N(C)C)cc2)s1 | -11.6% (inactive) | -33.3
59 | CCOc1ccc(N=C2SC(C(=O)O)CC(=O)N2C)cc1 (centres undefined) | 24.2% (inactive) | 12
60 | O=C(CN1C(=O)CC(c2ccccc2)=Nc2ccccc21)NC1CCCCC1 | 18.7% (inactive) | -28.6
61 | COC(=O)c1ccc(Sc2ccc(F)cc2)c(N)c1 | 23.2% (inactive) | 27
62 | O=C(O)CSc1nccn1-c1cccc(Cl)c1 | -8.74% (inactive) | -14.3
63 | COc1ccc(C2N=C(N)N=C(N)N2c2ccccc2)cc1OC (centres undefined) | -6.05% (inactive) | -25
64 | O=C(O)CCSc1nnc(-c2ccccc2)n1-c1ccccc1 | 19.8% (inactive) | -9.09
65 | CCN(CC)CCCN1C(=O)C(=O)/C(=C(/O)c2c(C)nc3ccccn23)C1c1ccc(C)o1 (centres undefined) | 7.68% (inactive) | 3.45
66 | C[C@H](NC(=O)OC(C)(C)C)c1nnc(SCC(N)=O)o1 | 12.5% (inactive) | 7.41

Row | SMILES | inhibition | growth inhibition [%]
67 | O=C(Nc1ccc(S(=O)(=O)N2CCCC2)cc1Cl)C1=COCCO1 | 17.1% (inactive) | -13.8
68 | CC1(C)Cc2c(sc3nc(SCC(=O)NCc4ccccc4)n(-c4ccccc4)c(=O)c23)CS1 | -11% (inactive) | -11.9
69 | COc1ccc(C(C#N)N2N=C(C)CC2(C)C)cc1 (centres undefined) | -5.47% (inactive) | 4.76
70 | CC(=O)NC1(c2cccc(F)c2)CCN(CC(=O)NC(C)C)CC1 | 8.86% (inactive) | 4.55
71 | CCOC(=O)C1=C(CSc2nnnn2C)N(C)C(=O)NC1c1ccccc1 (centres undefined) | 19.9% (inactive) | -2.7
72 | Cc1c(C(=O)CN2CCOCC2)[nH]c2ccccc12 | 16.8% (inactive) | 18.5
73 | CCCC(=O)N(CCc1ccccc1)Cc1nc2ccccc2c(=O)[nH]1 | -3.55% (inactive) | 19
74 | O=C(NCC(=O)N(Cc1cccs1)C(C(=O)NC1CCCCC1)c1ccco1)c1cccs1 (centres undefined) | 9.07% (inactive) | -12.9
75 | CCCCOc1ccc(NC(=O)CSCC(=O)OCC)cc1 | 25% (inactive) | 
76 | CCCOc1cc(C)c(S(=O)(=O)n2nnc3ccccc32)cc1C | 11.9% (inactive) | 12.9
77 | Cc1cccc2c(=O)n3c(nc12)CCCCC3 | 13.2% (inactive) | 25.8
78 | Cc1ccc(C(=O)N/N=C/c2sc(=O)n(Cc3cccc(C(=O)O)c3)c2Cl)cc1 | 18.2% (inactive) | -9.52
79 | CCOC(=O)c1cnc(SC)nc1Sc1ccc(Cl)cc1Cl | 22.2% (inactive) | 5
80 | CCCCNC(=O)CCNC(=O)c1ccc(C(C)(C)C)cc1 | 20.7% (inactive) | 22.6
81 | Cc1noc(NS(=O)(=O)c2ccc(NC(=O)C34CCC(CC3)C4)cc2)c1C | -23.3% (inactive) | 2.7
82 | O=C(Cc1ccccc1)Nc1c(C(=O)N2CCCCCC2)cnn1-c1ccccc1 | -14.8% (inactive) | 8.33
83 | O=C1c2ccccc2C(=O)N1CCCc1nc(-c2ccccc2)no1 | -17.2% (inactive) | -5.56
84 | Cc1cc2nnc(SCC(=O)N3CCN(c4ccccc4)CC3)n2c(N)n1 | 24.8% (inactive) | -13.6
85 | Cc1ccc(C(=O)Nc2ccccc2C(=O)NC2CCCCC2)cc1S(=O)(=O)N1CCOCC1 | 29% (inactive) | -23.3
86 | Cn1c2c(c(=O)n(C)c1=O)C(c1cccc([N+](=O)[O-])c1)Nc1ccccc1O2 (centres undefined) | 20.4% (inactive) | -14.3
87 | CCOC(=O)c1[nH]c2ccc(OC)cc2c1NC(=O)N1CCOCC1 | -48.6% (inactive) | 
